# Shown are actives, neighbours in structure and some others; about 1.5% of the full set was active somewhere.
# INS-1E GSIS act – GLuc luminescence reporter in INS-1E cells, primary screen for activators of glucose-dependent secretion of insulin; INS-1E GLuc reporter insulin secretion, 2-3 h; activation, % at 16.6 µM; 370,000 compounds, 0.61% hits; AID 743287;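 active = lowest replicate activation of at least 40%, so every replicate reaches that level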;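 note: 0% = median of neutral control wells and 100% = median of IBMX positive control wells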
# MLL AF4-AF9 inh – MLL-AF4/AF9 protein interaction inhibition | P42568 | AlphaScreen, biotin-AF4 peptide binding to FLAG-AF9 | inhibition, % at 10 µM | 350,000 compounds, 0.47% hits;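 active = every replicate reaching a set inhibition limit, whatever the replicate mean, cut at about 25% in these data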;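 note: 0% = plate neutral control median and 100% = total signal loss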
# Target sequence (P42568 whole entry, looked up): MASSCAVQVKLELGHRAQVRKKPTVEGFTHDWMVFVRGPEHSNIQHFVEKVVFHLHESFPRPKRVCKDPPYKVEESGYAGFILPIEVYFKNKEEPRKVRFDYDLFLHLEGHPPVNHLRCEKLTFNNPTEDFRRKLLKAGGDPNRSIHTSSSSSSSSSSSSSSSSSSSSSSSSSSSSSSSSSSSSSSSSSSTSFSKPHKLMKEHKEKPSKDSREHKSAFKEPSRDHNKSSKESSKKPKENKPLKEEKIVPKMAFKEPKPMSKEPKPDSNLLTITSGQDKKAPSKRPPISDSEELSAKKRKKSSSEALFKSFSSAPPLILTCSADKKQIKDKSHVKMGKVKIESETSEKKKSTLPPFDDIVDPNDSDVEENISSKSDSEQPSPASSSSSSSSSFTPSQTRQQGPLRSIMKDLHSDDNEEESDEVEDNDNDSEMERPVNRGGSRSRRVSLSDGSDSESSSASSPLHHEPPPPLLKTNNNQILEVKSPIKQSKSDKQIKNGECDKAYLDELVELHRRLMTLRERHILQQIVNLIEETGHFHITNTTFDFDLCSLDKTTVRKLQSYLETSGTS
# RAD52 anneal inh – blocks human RAD52 DNA annealing | P43351 | 360,000 compounds, 0.46% hits | inhibition, % at 18.7 µM | recombinant RAD52 DNA annealing, FRET fluorescence;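 active = every replicate showing at least 50% inhibition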
# S100A4 MyoIIA – S100A4-myosin IIA interaction inhibition; inhibition, % at 10.7 µM; S100A4/TAMRA-MyoIIA peptide fluorescence polarization; AID 652163; P26447; 360,000 compounds, 0.14% hits;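 active = mean inhibition of at least 70% across replicates, with every replicate also reaching that level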
#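 Test system: S100A4 monomer protein; Medium: HEPES pH 7.2 with CaCl2, KCl, NaCl, DTT, Triton; Probe or stimulus: TAMRA-labelled myosin IIA heavy-chain peptide probe, 5 nM; Doses: one dose per compound; Times: polarization read 5 min after assay mix addition, stable 5–60 min; Benchmarks: neutral control DMSO, positive control TFP.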
# ERAP1 HTS inh – blocks human ERAP1 aminopeptidase activity. inhibition, % at 10.7 µM. 340,000 compounds, 0.15% hits. AID 652197. Q9NZ08. recombinant ERAP1, Leu-AMC fluorescence, 60 min;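 active = mean replicate inhibition of at least 30%, or all replicates individually reaching that 30% level; inactive = mean below 30% and not every replicate reaching it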;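 note: 0% = neutral control wells and 100% = L-leucinethiol positive control wells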
# * = called active by the depositor; i = inactive; / = not tested or not shown; ! = a repeat was not active.
SMILES,INS-1E GSIS act,MLL AF4-AF9 inh,RAD52 anneal inh,S100A4 MyoIIA,ERAP1 HTS inh
CCCCOc1ccc(-c2nnn(CC(=O)c3c[nH]c4ccccc34)n2)cc1,94*,/,/,/,/
CN1CCN(Cc2c(O)ccc3cc(Br)ccc23)CC1,-19,5,-26,2,-1
CCc1cc2c(COC(=O)c3cc(S(=O)(=O)N4CCOCC4)ccc3F)cc(=O)oc2cc1O,/,3,-31,1,-4
Cc1cc(Oc2cccnc2)ccc1NC(=O)Cc1cn(C)c2ccccc12,162*,/,-15,1,0
COc1ccccc1CCn1cnc(-c2ccccc2)c1CC(C)C,/,10,4,-1,2
CCOC(=O)c1c(C)n(OCc2ccccc2)c2ccc3nonc3c12,2,33*,-9,-3,-6
CSc1nc(NC(C)C)nc(N2CCOCC2)n1,116*,/,/,/,/
COc1cc2c(cc1OC)/C(=C/C(C)=O)OC2,119*,/,-1,2,2
CC(=O)N(C)C[C@H]1Oc2c(NC(=O)NC(C)C)cccc2C(=O)N(C)C[C@@H]1C,10,/,/,/,/
CC(C)[C@@H](C)NC(=O)N(C)C[C@@H]1OCc2ccccc2-c2c(n(C)c3ccccc23)C(=O)N([C@H](C)CO)C[C@H]1C,-12,/,/,/,/
COc1ccccc1C(=O)Nc1nnc(-c2ccc(F)cc2)s1,9,0,-8,7,-1
CCOc1ccc(C(=O)Nc2ccc(-c3nc4ccccc4[nH]3)cc2)cc1[N+](=O)[O-],102*,/,/,/,/
C[C@@H]1CN([C@@H](C)CO)C(=O)Cc2cc(NC(=O)CCC(F)(F)F)ccc2O[C@H]1CN(C)C(=O)Nc1cccc2ccccc12,-10,/,/,/,/
Cc1ccnc(NC(c2ccccc2)c2ccc3cccnc3c2O)c1 (stereo not given),-9,29*,-7,6,1
COc1cc(C=C2C(=O)C=CC2=O)ccc1O,52*,-12,8,0,53*
COc1ccc2c3c(cccc13)C(=O)CC2,-29,0,i,166*,3
Cc1ccc(S(=O)(=O)NC2=C(N3CCN(Cc4ccccc4)CC3)C(=O)c3ccccc3C2=O)cc1,0,35*,-6,2,3
C/C=C/c1ccc([C@H]2[C@@H](CN(C)C(C)=O)N(C(=O)NCCC)[C@H]2CO)cc1,3,-1,2,2,-3
Oc1ccc(CCNc2c3ccccc3nc3ccccc23)cc1O,3,19,106*,2,-104
CC(=O)Nc1ccc(OCCC[n+]2ccccc2)cc1,/,31*,1,-2,2
CCCNC(=O)Nc1ccc2c(c1)C(=O)N(C)C[C@H](OC)[C@@H](C)CN(C(C)=O)[C@H](C)CO2,2,-2,16,14,2
CC(=O)NS(=O)(=O)c1ccc(NC(=O)/C=C/c2cn(-c3ccccc3)nc2-c2ccccc2)cc1,-11,-7,-16,-3,8

# Assay outcomes from PubChem.
